# From ChEMBL document CHEMBL4251571, “Design, syntheses and lipid accumulation inhibitory activities of novel resveratrol mimics” (Eur J Med Chem, 2018)
# Active and inactive are the calls of the source. No cut-off for these calls is given here.
# Assays:
# 3T3-L1 [1] = assay: Inhibition of triglyceride accumulation in mouse 3T3L1 cells at 1 to 10 uM after 6 days by ORO staining-based microscopic method; assay type: functional, cell-based
# Outline: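 Differentiating 3T3-L1 cells received compounds in DMSO with the differentiation cocktail over 6 days, with 0.1% DMSO vehicle and berberine control. On day 6, cells fixed 1 h in 10% formaldehyde/PBS at room temperature and stained 30 min with fresh Oil Red O. After water washes, they were imaged at 10× magnification under constant light settings. Undifferentiated cells served as reference.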
# Mus musculus [2] = organism: Mus musculus; assay: Induction of AMPKalpha phosphorylation in mouse 3T3L1 cells assessed as increase in ACC phosphorylation at 10 uM after 3 days by Western blotting method relative to control; assay type: cell-based
# Outline: (§1)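 3T3-L1 lysates were made in NP-40/deoxycholate/SDS buffer with protease and phosphatase inhibitors, then transferred to membranes. Membranes were blocked 2 h in 5% skim milk/TBST and probed with antibodies to phospho-Thr172 and total AMPKα, phospho-Ser79 and total ACC, SIRT1, PPARγ, SREBP-1c and FABP4. Detection was by ECL, with densitometry normalized to α-tubulin. Mean ± SD of 3 independent experiments.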
# 3T3-L1 [3] = assay: Inhibition of triglyceride accumulation in mouse 3T3L1 cells after 3 days; assay type: functional, cell-based; conditions: in the assay text read “after 6 days” for “after 3 days”
# Outline: (§2)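 3T3-L1 preadipocytes differentiated from 2 days post-confluence: 3 days in DMEM/10% FBS with insulin, dexamethasone, 0.5 mM IBMX and biotin, then 3 days with insulin only. Compounds in DMSO (0.1% DMSO vehicle) given on days 0 and 3. Berberine as positive control. Cells washed in ice-cold PBS and lysed; triglyceride measured with a commercial kit. Reported as TG relative to […] cells, mean ± SD of three independent experiments.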
# 3T3-L1 [4] = assay: Downregulation of SREBP-1c protein expression in mouse 3T3L1 cells at 10 uM after 3 days by Western blotting method; assay type: functional, cell-based; outline: as §1
# [5] = Cytotoxicity against HEK293T cells after 24 hrs by MTT assay; assay type: cell-based, HEK-293T; conditions: human
# Outline: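 HEK293T seeded 5000/well, grown overnight, then exposed to a range of compound concentrations for 24 h with 0.5% DMSO vehicle. MTT (0.05 mg/well) added for 4 h, formazan dissolved in DMSO, absorbance read at 492 nm after 20 min shaking. Percentage computed as (A experiment − A blank)/(A control − A blank).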
# Mus musculus [6] = organism: Mus musculus; assay: Induction of AMPKalpha phosphorylation in mouse 3T3L1 cells at 10 uM after 3 days by Western blotting method relative to control; assay type: cell-based; outline: as §1
# 3T3-L1 [7] = assay: Downregulation of PPARgamma protein expression in mouse 3T3L1 cells at 10 uM after 3 days by Western blotting method; assay type: functional, cell-based; outline: as §1
# 3T3-L1 [8] = assay: Downregulation of FABP4 mRNA expression in mouse 3T3L1 cells at 10 uM after 3 days by RT-qPCR method; assay type: functional, cell-based
# Outline: (§3)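 Compounds were added to 3T3-L1 cells during cocktail-induced differentiation. Total RNA was extracted with RNAiso plus, and 1 µg was reverse-transcribed before real-time qPCR. Mouse primers were used for AMPK, ACC, SREBP-1c and FABP4. Mean ± SD of 3 independent experiments versus vehicle.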
# 3T3-L1 [9] = assay: Effect on ACC mRNA expression in mouse 3T3L1 cells at 10 uM after 3 days by qRT-PCR method; assay type: functional, cell-based; outline: as §3
# 3T3-L1 [10] = assay: Downregulation of FABP4 protein expression in mouse 3T3L1 cells at 10 uM after 3 days by Western blotting method; assay type: functional, cell-based; outline: as §1
# 3T3-L1 [11] = assay: Upregulation of SIRT1 protein expression in mouse 3T3L1 cells at 10 uM after 3 days by Western blotting method; assay type: functional, cell-based; outline: as §1
# 3T3-L1 [12] = assay: Downregulation of SREBP-1c mRNA expression in mouse 3T3L1 cells at 10 uM after 3 days by RT-qPCR method; assay type: functional, cell-based; outline: as §3
# 3T3-L1 [13] = assay: Upregulation of SIRT1 mRNA expression in mouse 3T3L1 cells at 10 uM after 3 days by qRT-PCR method; assay type: functional, cell-based
# 3T3-L1 [14] = assay: Effect on AMPKalpha mRNA expression in mouse 3T3L1 cells at 10 uM after 3 days by qRT-PCR method; assay type: functional, cell-based; outline: as §3
# 3T3-L1 [15] = assay: Downregulation of PPARgamma mRNA expression in mouse 3T3L1 cells at 10 uM after 3 days by RT-qPCR method; assay type: functional, cell-based
# 3T3-L1 [16] = assay: Inhibition of triglyceride accumulation in mouse 3T3L1 cells at 10 uM after 3 days relative to control; assay type: functional; conditions: 3T3-L1, 72 h; outline: as §2
compound,measurement,setting,value
COc1ccc2cc3[n+](cc2c1OC)CCc1cc2c(cc1-3)OCO2,inhibition,3T3-L1 [1],Active
Cc1ccc(/C=C/c2cc(O)cc(=O)[nH]2)o1,fold change (FC),Mus musculus [2],4.12
same,inhibition,3T3-L1 [3],Dose-dependent effect
same,Activity,3T3-L1 [4],Active
same,CC50 at 24 h,[5],> 1000 µM
same,fold change (FC),Mus musculus [6],3.1
same,Activity,3T3-L1 [7],Active
same,Activity,3T3-L1 [8],Active
same,Activity,3T3-L1 [9],inactive
same,Activity,3T3-L1 [10],Active
same,Activity,3T3-L1 [11],Active
same,Activity,3T3-L1 [12],Active
same,Activity,3T3-L1 [13],Active
same,Activity,3T3-L1 [14],inactive
same,Activity,3T3-L1 [15],Active
same,inhibition,3T3-L1 [1],Active
O=c1cc(O)cc(/C=C/c2cccs2)[nH]1,inhibition,3T3-L1 [3],Dose-dependent effect
O=c1cc(O)cc(/C=C/c2ccco2)[nH]1,inhibition,3T3-L1 [3],Dose-dependent effect
O=c1cc(O)cc(/C=C/c2ccccc2Cl)[nH]1,inhibition,3T3-L1 [3],Dose-dependent effect
O=c1cc(O)cc(/C=C/C2CCCCC2)[nH]1,fold change (FC),Mus musculus [2],2.98
same,inhibition,3T3-L1 [3],Dose-dependent effect
same,CC50 at 24 h,[5],13.8 µM
same,inhibition at 10 µM,3T3-L1 [16],78.4%
same,fold change (FC),Mus musculus [6],3.45
same,Activity,3T3-L1 [8],Active
same,Activity,3T3-L1 [9],inactive
same,Activity,3T3-L1 [11],Active
same,Activity,3T3-L1 [12],Active
same,Activity,3T3-L1 [13],Active
same,Activity,3T3-L1 [14],inactive
same,Activity,3T3-L1 [15],Active
same,inhibition,3T3-L1 [1],Active
Oc1ccc(/C=C/c2cc(O)cc(O)c2)cc1 [RESVERATROL],CC50 at 24 h,[5],22.8 µM
same,inhibition,3T3-L1 [1],Active
O=c1cc(O)cc(/C=C/c2ccccc2)[nH]1,inhibition,3T3-L1 [3],Dose-dependent effect
